Molecules are shown by their SMILES. The source made the active and inactive calls.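 How the source made its calls, unless noted: active means GFP response above 150% of the DMSO level; inconclusive means fewer than 70 events counted for a yeast strain; inactive means the rest.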

The text below walks through data of PubChem BioAssay.

Test [1] can be described thus: RPL19A-GFP modulators, yeast TOR pathway, confirmation, cell-based, S. cerevisiae, flow cytometry, cherry picks, mother/daughter gates (AID 2270;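 active means GFP response below 50% of the DMSO control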). The note with it: S. cerevisiae RPL19A-GFP strain, 3 h, at 10 µM, stronger effect = lower value, 100 = same GFP as DMSO wells.
Test [2] is described as follows: LAP4-GFP expression modulators in yeast, confirmation, cell-based, cherry picks, flow cytometry, mother/daughter gates (AID 2271;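 active means GFP response above 150% of the DMSO control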;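 further: ratio of sample to DMSO plate mean so 100% equals DMSO level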). The note with it: S. cerevisiae LAP4-GFP strain, 3 h, at 10 µM, stronger effect = higher value, 100 means same as DMSO control. The method in brief:
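System – GFP-fusion yeast strain · Amount – 0.2 OD600 cells · Buffer or medium – SC growth medium · Dosing – single test-compound dose, 10 µM final · Schedule – 3 h treatment at 30 °C with rotation · Detection – GFP by flow cytometry · Read-out – per-gate (all, mother, daughter) GFP response vs DMSO · Benchmarks – positive rapamycin (400 ng/mL), negative DMSO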

Test [3] is described as follows: modulators of MEP2-GFP levels in yeast, confirmation, S. cerevisiae, flow cytometry GFP, cherry picks (AID 2272;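 active means GFP response above 150% of the DMSO control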;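 further: ratio of well signal to plate DMSO mean so 100% equals DMSO level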). The note with it: S. cerevisiae MEP2-GFP strain, 3 h, at 10 µM, stronger effect = higher value.
A short description of test [4]: AGP1-GFP expression modulators, hit retest, confirmation, cell-based, flow cytometry, S. cerevisiae, cherry picks (AID 2273).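 Further: median GFP channel fluorescence over the whole cell population gate.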 The note with it: S. cerevisiae AGP1-GFP strain, 3 h, at 10 µM.
Test [5] in a line: modulators of CIT2-GFP expression in yeast, confirmation, S. cerevisiae, GFP fusion, cherry picks, mother/daughter gates (AID 2274). The note with it: S. cerevisiae CIT2-GFP strain, flow cytometry, 3 h, at 10 µM, stronger effect = higher value.
[6] abbreviates: measured here: daughter cell gate.
Setting [7] is: measured here: mother cell gate.
Setting [8] is: measured here: daughter cell gate response.
The mark [9] stands for this setting: measured here: mother cell gate response.

In the case of `Cc1ccc2c(c1)c1c(c(=O)n(-c3ccccc3C)c(=O)n1CC(=O)NCC1CCCO1)n2C` (stereo not drawn), the GFP response vs DMSO in test [1] was 98.4% (inactive); in test [1] (setting [6]), 99.9%; in test [1] (setting [7]), 97.2%; in test [3] it was 100% (inactive). For the same molecule, the figures for the GFP response relative to DMSO in test [2], in test [2] (setting [8]) and in test [2] (setting [9]) were 102% (inactive), 101% and 101%, respectively. Further, the GFP response, % of DMSO was 98.3% (inactive) in test [4], 103% (inactive) in test [5], 103% in test [5] (setting [6]) and 102% in test [5] (setting [7]).

On to `CCCc1ccc(C(=O)N2CCN(c3ccccc3OCC)CC2)cc1`, for which the GFP response vs DMSO was 99.1% (inactive) in test [1], 98.8% in test [1] (setting [6]), 99.2% in test [1] (setting [7]) and 97.5% (inactive) in test [3]. For the same molecule, the GFP response relative to DMSO in test [2] was 95.3% (inactive); in test [2] (setting [8]) it was 93.6%; in test [2] (setting [9]) it was 93.6%. For the same molecule, the GFP response, % of DMSO was 96.9% (inactive) in test [4], 96.4% (inactive) in test [5], 96.4% in test [5] (setting [6]) and 94.5% in test [5] (setting [7]).

Take `O=C(OCn1ncc(Br)c(Br)c1=O)c1ccccc1Cl`: the GFP response vs DMSO was 94.1% (inactive) in test [1], 96.2% in test [1] (setting [6]), 90.1% in test [1] (setting [7]) and 112% (inactive) in test [3]. Also, the GFP response relative to DMSO is 172% (active) in test [2], 150% in test [2] (setting [8]) and 167% in test [2] (setting [9]). Also, the GFP response, % of DMSO in test [4] was 105% (inactive); in test [5], 95% (inactive); in test [5] (setting [6]), 104%; in test [5] (setting [7]) it was 86.3%.

For the molecule `O=C1c2ccsc2SCCN1Cc1c(F)cccc1Cl`, the GFP response vs DMSO in test [1] was 92.8% (inactive); in test [1] (setting [6]), 90.7%; in test [1] (setting [7]), 93.9%; in test [3], 96.8% (inactive). In addition, the results for the GFP response relative to DMSO in test [2], in test [2] (setting [8]) and in test [2] (setting [9]) were 112% (inactive), 110% and 113%, respectively. The GFP response, % of DMSO in test [4] is 99% (inactive); in test [5], 98.8% (inactive); in test [5] (setting [6]) it was 99.2%; in test [5] (setting [7]), 98.1%.

As for `CC(=O)NC1(C(F)(F)F)C(=O)Nc2c1c(=O)[nH]c(=O)n2CCc1ccccc1` (stereo not drawn), the GFP response vs DMSO was 99.6% (inactive) in test [1], 98.4% in test [1] (setting [6]), 98.6% in test [1] (setting [7]) and 107% (inactive) in test [3]. The results for the GFP response relative to DMSO in test [2], in test [2] (setting [8]) and in test [2] (setting [9]) were 97% (inactive), 97.5% and 97.3%, respectively. The GFP response, % of DMSO was 95.7% (inactive) in test [4], 88.6% (inactive) in test [5], 90.2% in test [5] (setting [6]) and 88.2% in test [5] (setting [7]).

On to `CCc1cccc(C)c1NC(=O)CC1Oc2ccc(C)cc2NC1=O` (stereo not drawn), for which the GFP response vs DMSO in test [1] was 99.3% (inactive); in test [1] (setting [6]), 99.5%; in test [1] (setting [7]) it was 100%; in test [3] it was 101% (inactive). In addition, the GFP response relative to DMSO in test [2] was 90.6% (inactive); in test [2] (setting [8]), 91.3%; in test [2] (setting [9]), 91.3%. The GFP response, % of DMSO was 101% (inactive) in test [4], 98.6% (inactive) in test [5], 97.6% in test [5] (setting [6]) and 98.2% in test [5] (setting [7]).

Regarding `Cc1ccc(NC(=O)CCCSc2nc3ccccc3[nH]2)cc1`, the GFP response vs DMSO in test [1] was 99.6% (inactive); in test [1] (setting [6]), 99.1%; in test [1] (setting [7]), 100%; in test [3] it was 98.8% (inactive). For the same molecule, the GFP response relative to DMSO is 96.1% (inactive) in test [2], 98.2% in test [2] (setting [8]) and 98.2% in test [2] (setting [9]). Moreover, the GFP response, % of DMSO in test [4] was 106% (inactive); in test [5] it was 113% (inactive); in test [5] (setting [6]), 111%; in test [5] (setting [7]), 114%.

As for `CCCc1[nH]nc2c1C(c1ccc(OCCN3CCOCC3)c(OCC)c1)C(C#N)=C(N)O2` (stereo not drawn), the GFP response vs DMSO in test [1] was 98.4% (inactive); in test [1] (setting [6]), 98.4%; in test [1] (setting [7]) it was 98.9%; in test [3], 97.8% (inactive). For the same molecule, the values for the GFP response relative to DMSO in test [2], in test [2] (setting [8]) and in test [2] (setting [9]) were 90.2% (inactive), 95.6% and 91.1%, respectively. The GFP response, % of DMSO in test [4] was 97.8% (inactive); in test [5], 107% (inactive); in test [5] (setting [6]) it was 105%; in test [5] (setting [7]), 108%.
